These results are taken from ChEMBL document CHEMBL1124425, “Alkylating partial muscarinic agonists related to oxotremorine. N-[4-[(2-haloethyl)methylamino]-2-butynyl]-5-methyl-2-pyrrolidones” (J Med Chem, 1989).

Usually pKi stands for the negative decadic logarithm of the Ki, by convention in mol/L. Read a high pKi as a small Ki. As a reminder, the half-life is the time needed for the level to fall by half in the phase considered. Read a high half-life as slow loss. What is called LD50 is the dose at which mortality reaches 50%. Read a high LD50 as a less toxic substance.

A short description of series [1]: Binding affinity of compound towards muscarinic receptor using radioligand [3H]NMS in the rat cerebral cortex. In kind it is tissue-based. In short, it runs like this:
(§1)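 Male Sprague-Dawley rat cerebral cortex homogenised in 50 mM phosphate buffer pH 7.4 and centrifuged at 30000g. Competition against 0.3 nM (-)-[3H]NMS with the aziridinium ions, 1 h at 0 °C, triplicates, five experiments. Nonspecific binding taken with 10 µM atropine. Two-site fit by unweighted nonlinear regression gave KH and KL, which were corrected for [3H]NMS occupancy.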

Series [2] is described as follows: Rate constant for decay of compound was determined in 50 mM phosphate buffer (pH 7.4) at 37 degree celsius. It is filed as ADME. The method, boiled down: (§2)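 Solvolysis in 50 mM phosphate buffer pH 7.4 at 37 °C. Halide release by argentometric titration. Aziridinium ion quantified by thiosulfate reaction and iodine back-titration. k1 and k2 obtained by unweighted Gauss-Newton nonlinear fit, with half-lives following from them.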

Series [3] is described as follows: Dissociation constant of compound was determined at muscarinic receptor in the rat cerebral cortex. In kind it is tissue-based. In short, it runs like this:
as §1

The species entered for series [4] is Rattus norvegicus. The experiment in a line: Rate constants of compound was determined at muscarinic receptor in the rat cerebral cortex. It is filed as ADME. In short, it runs like this: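 Rat cortex homogenate (25 mg wet tissue/mL, 50 mM phosphate pH 7.4), preincubated 10 min at 37 °C. Precyclized haloethylamines then added at 0.1 mM to 1 nM final for 30 min. Reaction stopped with thiosulfate (1.0 mM) and atropine (0.1 mM), and tissue washed four times. Residual binding of 0.4 nM [3H]QNB measured over 1 h at 37 °C. Rate equation fitted by unweighted nonlinear regression, using initial aziridinium concentration.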

Series [5] in a line: Half life of compound was determined in 50 mM phosphate buffer (pH 7.4) at 37 degree celsius. It is filed as ADME. In short, it runs like this: as §2
A short description of series [6]: First order rate constant of compound was determined in 50 mM phosphate buffer (pH 7.4) at 37 degree celsius. In kind it is ADME. In short, it runs like this:
as §2

The nature of series [7]: Acute toxicity of compound when injected intravenously in mice. It is filed as organism-based. The note with it: mouse, in vivo, iv.
Series [8] can be described thus: Percentage affinity of compound towards muscarinic receptor sites in the rat cerebral cortex. It is filed as tissue-based. In short, it runs like this: as §1
Series [9] can be described thus: Equilibrium binding parameters of compound was determined at muscarinic receptor in the rat cerebral cortex. In kind it is tissue-based. The method, boiled down: as §1
A short description of series [10]: Ratio of binding constants KL to KH was determined. The method, boiled down: as §1
Series [11] in a line: Rate constant for decay of compound was determined in 50 mM phosphate buffer (pH 7.4) at 24 degree celsius. It is filed as ADME. In short, it runs like this: (§3)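 Solvolysis in 50 mM phosphate buffer pH 7.4 at 24 °C. Halide release measured by argentometric titration. Aziridinium ion was reacted with thiosulfate, and the excess was back-titrated with iodine. k1 (cyclisation) and k2 (aziridinium decay) came from an unweighted Gauss-Newton fit of kinetic models.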

The nature of series [12]: First order rate constant of compound was determined in 50 mM phosphate buffer (pH 7.4) at 24 degree celsius. In kind it is ADME. The method, boiled down:
as §3

pKi: −log10 of the molar value.

Turning to `C[N+]1(CC#CCN2CCCC2=O)CC1`, in series [1], the pKi is 6.48.
As for `CC1CCC(=O)N1CC#CC[N+]1(C)CC1` (configuration not stated), the pKi in series [1] is 7.28.
For `CC1CCC(=O)N1CC#CCN(C)CCCl` (configuration not stated), the K2 in series [2] is 0.045 min⁻¹. Moreover, the KA in [3] came to 0.058 µM. Besides, the K3 in [4] was determined as 0.091 min⁻¹. In [5] (buffer), this compound registered a T1/2 of 15.3 min. The compound further registered a half-life in series [5] (phosphate buffer) of 27.7 min. Further, the K1 in [6] was found to be 0.025 min⁻¹. In series [7], this compound gave an LD50 of 396 µmol/kg.
In series [2], `CN(CC#CCN1CCCC1=O)CCBr` yielded a K2 of 0.04 min⁻¹. This compound also registered an Affinity in series [8] of 16.5%. Moreover, in series [9], the KH worked out at 0.001 µM and the KL stood at 0.47 µM. In series [3], this compound yielded a KA of 0.35 µM. This compound had a K3 in series [4] of 0.062 min⁻¹. Also, the Ratio in series [10] is 466. In [6], this compound gave a K1 of 0.85 min⁻¹.
Take `CC1CCC(=O)N1CC#CCN(C)CCBr` (configuration not stated): the K2 in [2] was determined as 0.06 min⁻¹; in [11], 0.0096 min⁻¹. Further, the Affinity in series [8] was 14.2%. The KH in [9] worked out at 0.001 µM. For the same compound, the KL in [9] came to 0.071 µM. In series [3], this compound returned a KA of 0.035 µM. Further, the K3 in series [4] worked out at 0.096 min⁻¹. The Ratio in series [10] was found to be 71. Further, the K1 is 0.89 min⁻¹ in [6] and 0.18 min⁻¹ in series [12]. This compound displayed an LD50 in series [7] of 81 µmol/kg.
In series [2], `CN(CC#CCN1CCCC1=O)CCCl` returned a K2 of 0.033 min⁻¹. The same compound displayed a KA in series [3] of 0.79 µM. The K3 in [4] amounted to 0.064 min⁻¹. Also, the K1 in series [6] amounted to 0.019 min⁻¹.
